Pemphigus Ab inh – blocks pemphigus antibody binding to human desmoglein-3. DSG3-coupled beads, scFv-anti-DSG3-GFP binding, flow cytometry; stronger effect = lower value. P32926. binding (percent of control), % at 10 µM. 310,000 tested, 0.48% active;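 active means binding more than 3 SD below its plate's average and above zero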;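 further: hits lower antibody fragment binding to DSG3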
Target sequence (P32926 whole entry, looked up, the tested form may be a part): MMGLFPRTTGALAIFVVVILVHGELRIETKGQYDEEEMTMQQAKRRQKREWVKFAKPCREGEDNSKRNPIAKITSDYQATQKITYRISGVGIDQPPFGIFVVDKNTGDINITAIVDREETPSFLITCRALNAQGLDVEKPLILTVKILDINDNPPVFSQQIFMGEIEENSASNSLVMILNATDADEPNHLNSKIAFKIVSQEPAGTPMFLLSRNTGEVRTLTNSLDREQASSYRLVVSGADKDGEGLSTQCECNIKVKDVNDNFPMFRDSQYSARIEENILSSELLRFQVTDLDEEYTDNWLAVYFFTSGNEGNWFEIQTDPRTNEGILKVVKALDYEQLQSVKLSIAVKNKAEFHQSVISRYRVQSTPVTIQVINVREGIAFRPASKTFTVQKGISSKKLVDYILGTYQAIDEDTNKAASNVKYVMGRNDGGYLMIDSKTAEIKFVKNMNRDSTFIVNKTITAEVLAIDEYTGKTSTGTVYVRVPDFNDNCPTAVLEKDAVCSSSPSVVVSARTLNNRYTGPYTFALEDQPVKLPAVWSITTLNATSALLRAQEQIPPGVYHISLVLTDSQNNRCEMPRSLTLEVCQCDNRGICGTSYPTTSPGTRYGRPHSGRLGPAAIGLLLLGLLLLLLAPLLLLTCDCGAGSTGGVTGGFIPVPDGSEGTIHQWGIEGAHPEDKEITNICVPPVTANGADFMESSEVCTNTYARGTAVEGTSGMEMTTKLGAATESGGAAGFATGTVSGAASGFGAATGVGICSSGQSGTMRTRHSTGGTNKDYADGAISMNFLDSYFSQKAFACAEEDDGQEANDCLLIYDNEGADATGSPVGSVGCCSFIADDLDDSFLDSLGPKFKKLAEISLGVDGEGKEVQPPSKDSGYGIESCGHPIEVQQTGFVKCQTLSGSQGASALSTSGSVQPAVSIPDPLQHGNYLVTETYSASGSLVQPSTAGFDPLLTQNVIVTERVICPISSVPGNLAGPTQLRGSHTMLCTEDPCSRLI
TRPC6 inhibitor – mouse TRPC6 channel inhibition; Q61143; HEK293-TRPC6, membrane potential dye, ACh-evoked depolarization; stronger effect = lower value; B-score at 10 µM; 310,000 tested, 1.1% active; AID 2553;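 active means B-score under library mean minus 3 SD, initial fluorescence not abnormally high, positive integrated signal ratio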;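 further: B-score derived from integrated fluorescence ratio over the kinetic read; more negative B-score means stronger inhibition of depolarization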
TRPC4 agonist – opens the mouse TRPC4 cation channel | HEK293 TRPC4beta/mu-opioid, Fluo4 calcium fluorescence; stronger effect = higher value | 310,000 tested, 0.49% active | Q9QUQ5 | B-score at 10 µM | AID 2237;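 active means B-score above 5 SD of library B-scores, and initial fluorescence ratio not above library mean plus 5 SD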;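 further: positive B-score marks a calcium rise read as TRPC4 activation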
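Assay system: HEK293 stable line with TRPC4beta plus mu-opioid receptor; schedule: 45 min room-temperature Fluo4 loading, 110 s read; technique: kinetic Fluo4 calcium fluorescence; evaluation: integrated baseline-normalised fluorescence ratio, converted to per-well B score; controls: buffer (low) and maximal DAMGO (high)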
TRPC6 activator – activators of mouse TRPC6 channel; Q61143; HEK293-TRPC6 membrane potential dye fluorescence; stronger effect = higher value; 310,000 tested, 0.13% active; B-score at 10 µM;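 active means B-score of the integrated fluorescence ratio above library mean plus 3 SD, and starting fluorescence ratio within library mean plus 5 SD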;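 further: higher score means more depolarization so channel activation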
TRPC4 block – blocks the mouse TRPC4 cation channel. Q9QUQ5. HEK293 TRPC4beta/mu-opioid, DAMGO-evoked Fluo4 calcium flux; stronger effect = lower value. B-score at 10 µM. 300,000 tested, 0.39% active. AID 2247;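 active means B-score over 3 SD under the library average, no early fluorescence shift, positive overall ratio signal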
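Assay system: HEK293 cells with stable TRPC4beta plus mu-opioid receptor expression. Dosing: single dose. Measured by: Fluo4 Ca2+ flux fluorescence. Also added: DAMGO in two steps, submaximal then maximal. Read-out: B score from integrated Fluo4 fluorescence ratio.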
TRPC4 potent – TRPC4 (mouse) allosteric potentiation. 310,000 tested, 0.42% active. HEK293 TRPC4beta/mu-opioid, DAMGO EC20, Fluo-4 Ca2+ flux; stronger effect = higher value. B-score at 10 µM. Q9QUQ5. AID 2227;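 active means B-score of calcium response area above 5 SD of library B-scores, with initial fluorescence ratio within 5 SD of library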
TRPC4 spec 2 – second check of whether TRPC6 inhibitors also affect mouse TRPC4. shares compounds with TRPC6 inhibitor. HEK293 TRPC4/MOR, membrane potential dye fluorescence; channel activated by saturating DAMGO dose. inhibition, % at 10 µM. 920 tested, 42% active. AID 2776;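 active means compounds whose fluorescence signal differed from control wells by over 3 SD, either direction, in both duplicate plates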
TRPC4 spec – tests whether TRPC6 inhibitors also affect mouse TRPC4 | 920 tested, 61% active | activity change, negative = inhibition, % at 10 µM | shares compounds with TRPC6 inhibitor | HEK293 TRPC4/mu-opioid, membrane potential fluorescence;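 active means rise or fall in signal beyond 3 SD of buffer-only wells in both replicate plates, either sign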;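 further: integrated kinetic ratio of fluorescence range over baseline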
HEK293 MPD ctr 2-1 – parental HEK293 nonspecific activity of TRPC6 inhibitors, second screen. shares compounds with TRPC6 inhibitor. parental HEK293 membrane potential dye fluorescence; maximal acetylcholine challenge after compound addition. signal change vs control, % at 10 µM. 920 tested, 31% active;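 active means membrane potential signal moving either way by over 3 SD of the maximum-effect control, in both duplicate plates, meaning non-specific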
HEK293 MPD ctr-1 – parental HEK293 nonspecific activity of TRPC6 inhibitors | shares compounds with TRPC6 inhibitor | parental HEK293 membrane potential dye fluorescence | membrane potential signal change, % at 10 µM | 920 tested, 60% active | AID 2780;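 active means membrane potential signal shifting up or down by more than 3 SD of buffer-only wells, on both duplicate plates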
HEK293 MPD ctr-2 – counter-screen for TRPC6 modulators: effect in parental HEK293 cells. 2,400 tested, 51% active. membrane potential dye fluorescence. membrane potential signal change, % at 10 µM. shares compounds with TRPC6 inhibitor;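 active means membrane potential signal moves up or down beyond 5 SD from buffer-only wells, on both duplicate plates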
HEK293 MPD ctr 2-2 – parental HEK293 nonspecific activity of TRPC6 modulators, second screen; inhibition, % at 10 µM; shares compounds with TRPC6 inhibitor; 2,400 tested, 14% active; membrane potential dye fluorescence; after compound, maximal acetylcholine stimulation;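 active means membrane potential signal drops by more than 5 SD from the mean control signal, in both duplicate plates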
TRPC4 ctr mod – tests whether TRPC6 modulators also affect mouse TRPC4; shares compounds with TRPC6 inhibitor; HEK293 TRPC4/mu-opioid, membrane potential fluorescence; percent change from control (negative = decrease, positive = increase), % at 10 µM; 2,400 tested, 69% active; AID 488927;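 active means membrane potential signal moved up or down beyond 5 SD of buffer control wells, in both duplicate plates, actives on both sides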
TRPC4 ctr inh 2 – second selectivity test of TRPC6 modulators against mouse TRPC4. shares compounds with TRPC6 inhibitor. HEK293 TRPC4/mu-opioid, membrane potential dye fluorescence; stimulated with maximal-effect DAMGO. inhibition, % at 10 µM. 2,400 tested, 55% active;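 active means drop in membrane potential signal beyond 5 SD of the control wells in both duplicate plates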;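 further: TRPC4 counter screen for TRPC6 hits run under conditions tuned for TRPC6 not TRPC4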
TRPC6 block conf – mouse TRPC6 inhibitor confirmation | shares compounds with TRPC6 inhibitor | HEK293-TRPC6, membrane potential dye, ACh-evoked depolarization | inhibition, % at 10 µM | 3,300 tested, 43% active;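 active means fluorescence ratio falls more than 5 SD below the full-stimulation control mean, in both duplicate runs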;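 further: integrated fluorescence ratio of peak minus minimum over baseline after agonist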
TRPC6 act confirm – mouse TRPC6 activator confirmation | 2,800 tested, 11% active | shares compounds with TRPC6 inhibitor | activation, % at 10 µM | HEK293-TRPC6 membrane potential dye fluorescence, FDSS;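 active means ratio signal rise beyond 5 SD above unstimulated control wells' mean, seen in both duplicate runs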
Numbers stand for hits; . = inactive; / = no result given. This is a sample that favours compounds with a hit; in the whole collection about 2.5% have one here.

SMILES	Pemphigus Ab inh	TRPC6 inhibitor	TRPC4 agonist	TRPC6 activator	TRPC4 block	TRPC4 potent	HEK293 MPD ctr-2	HEK293 MPD ctr 2-2	TRPC4 ctr mod	TRPC4 ctr inh 2	TRPC6 block conf	TRPC6 act confirm	others
Cc1c(/C=N/Nc2nc3ccccc3[nH]2)c2ccccc2n1C	.	-15	.	.	.	.	-192%	74%	-40%	97%	68%	.
CCN1CCN(c2cc(C)c3cc(NC(=O)c4cnccn4)ccc3n2)CC1	.	-5.87	.	.	.	.	.	69.0%	11.0%	29.0%	.	.
Cc1c(Cc2ccccc2)c(NCCN(C)C)n2c(nc3ccccc32)c1C#N	.	-6	.	.	.	.	.	.	.	54%	.	.
Cc1cc(C)n(Cc2ccc(C(=O)O)cc2)n1	.	.	.	.	.	.	/	/	/	/	/	/
COc1ccc(CNCc2cccc(C)c2)cc1	.	.	.	.	.	.	/	/	/	/	/	/
Cc1cccc2nc(-c3cccnc3)c(NCCC(C)C)n12	.	-5.53	.	.	.	.	.	.	-24.0%	83.5%	41.0%	.
CNC(=O)N(O)C1N(/N=C/c2ccc(C)cc2)C(=S)SC1(C)C (configuration not stated)	.	.	.	.	.	.	/	/	/	/	/	/
COc1ccc(O)c(/C=N/Nc2nc3ccccc3[nH]2)c1	.	-5	.	.	.	.	.	.	.	.	.	.
O=C(Cc1ccc(Br)cc1)OCC(=O)c1ccc[nH]1	.	/	/	/	/	/	/	/	/	/	/	/
Cc1ccc(NC(=S)Nc2ccc(Cl)c(Cl)c2)c(OC(F)F)c1	.	.	.	.	.	.	/	/	/	/	/	/
CCn1cnc2cc(NCc3ccc(Cl)cc3)ccc21	.	-5.6	.	.	.	.	.	.	.	40%	48%	.
Cn1cc(CN2CCC(n3nccc3NC(=O)c3ccccc3Cl)CC2)c2ccccc21	.	-5.6	.	.	.	.	.	.	.	70%	.	.
CC1(C(=O)OCC(=O)Nc2nnc(-c3ccccc3)o2)CC1(Cl)Cl (configuration not stated)	.	.	.	.	.	.	/	/	/	/	/	/
O=C1CC(c2ccc(Cl)c(Cl)c2)CC(O)=C1C=NCCN1CCNCC1 (configuration not stated)	/	-5.9	.	.	.	.	.	.	9.5%	.	.	/
CCOC(=O)Cn1c(C)cc(=O)c2cccc(C)c21	.	-7.7	.	.	.	.	-270%	.	-44%	40%	.	.
Cc1cc(C)cc(N(CC(=O)NC(C)(C)C)C(=O)CNC(=O)c2cccs2)c1	.	-5.43	.	.	.	.	.	.	.	.	.	.
COc1ccc2[nH]c(CN3CCC(CO)(CCOc4ccccc4)CC3)c(C)c2c1	.	.	.	.	.	.	/	/	/	/	/	/
CCOC(=O)c1oc2ccccc2c1CN1CCN(C)CC1	.	.	.	.	.	.	/	/	/	/	/	/
O=C(NN1CCOCC1)c1ccc(Cl)c([N+](=O)[O-])c1	.	.	.	.	.	.	/	/	/	/	/	/
CC(C)OCCCN1CN(S(=O)(=O)c2cccc(Cl)c2)c2nc3ccccc3nc21	/	-5.13	.	.	.	.	.	.	9.5%	.	.	.
Cc1cc(C)cc(NC(=O)CSc2nc(N)c(NC(=O)c3cccs3)c(=O)[nH]2)c1	.	.	.	.	.	.	/	/	/	/	/	/
CN(C)CCNC(=O)c1c(NC(=O)c2ccccc2)sc2c1CCCC2	.	-5.61	97	.	.	.	-149.5%	.	-24.5%	80.0%	53.0%	.
COc1ccc(C)cc1S(=O)(=O)Nc1ccc2c(c1)OCO2	.	.	.	.	.	.	/	/	/	/	/	/
CCC(O)CNc1nc(SC)nc2sc3c(c12)CCN(C)C3 (configuration not stated)	.	-7.15	.	.	.	.	-167.0%	.	-39.0%	36.0%	.	.
NS(=O)(=O)c1ccc(CCNC(=O)NC2(C(F)(F)F)Oc3ccccc3O2)cc1	.	-5.7	.	.	.	.	.	.	.	.	.	.
SMILES	Pemphigus Ab inh	TRPC6 inhibitor	TRPC4 agonist	TRPC6 activator	TRPC4 block	TRPC4 potent	HEK293 MPD ctr-2	HEK293 MPD ctr 2-2	TRPC4 ctr mod	TRPC4 ctr inh 2	TRPC6 block conf	TRPC6 act confirm	others
CN1CCN(C(=O)C2=C[C@H](c3ccccc3)C[C@H](OCc3ccc(CO)cc3)O2)CC1	.	.	.	.	.	.	/	/	/	/	/	/
COc1ccc(/C(C)=N/NC(=S)NCCc2ccccc2)c(O)c1	.	.	.	.	.	.	/	/	/	/	/	/
CC1=NN2C(=N)/C(=C\c3cc(C)n(-c4ccccc4)c3C)C(=O)N=C2S1	.	.	.	.	.	.	/	/	/	/	/	/
COc1ccc(-c2nc3cc(C)ccn3c2NCC2CCCO2)cc1OC (configuration not stated)	/	-6.91	.	.	.	.	-223.0%	80.5%	-37.5%	44.0%	55.5%	.
CCC(C)(C)NC(=O)C(c1ccccc1)N(Cc1cccs1)C(=O)Cn1nnc2ccccc21 (configuration not stated)	.	.	.	15	.	.	119%	.	34%	.	.	44%
Cc1cc(Cn2nc(C(=O)NCC3CC3)cc2-c2ccccc2)on1	.	.	.	.	.	.	/	/	/	/	/	/
